# Assay results reported in ChEMBL document CHEMBL2010802, “Melodinines M-U, cytotoxic alkaloids from Melodinus suaveolens” (J Nat Prod, 2012).
# Tests used:
# Format in all cases: functional, cell-based
# SW480 = assay: Cytotoxicity against human SW480 cells after 48 hrs by MTT assay; conditions: SW480, 48 h
# Outline: (§1)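 Cells grown in RPMI-1640 or DMEM with 10% FBS, 5% CO2, 37 °C, at 1 × 10^5 cells/mL. Adherent lines (A-549, MCF-7, SMMC-7721, SW480) were left to attach 12 h before dosing; suspension HL-60 was seeded just before dosing. Exposed 48 h to 0.064, 0.32, 1.6, 8 and 40 μM in triplicate, with cisplatin as positive control. MTT viability read-out; IC50 by Reed and Muench method.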
# A549 = assay: Cytotoxicity against human A549 cells after 48 hrs by MTT assay; conditions: A549, 48 h; outline: as §1
# SMMC-7721 = assay: Cytotoxicity against human SMMC7721 cells after 48 hrs by MTT assay; conditions: SMMC-7721, 48 h; outline: as §1
# MCF7 = assay: Cytotoxicity against human MCF7 cells after 48 hrs by MTT assay; conditions: MCF7, 48 h; outline: as §1
# HL-60 = assay: Cytotoxicity against human HL60 cells after 48 hrs by MTT assay; conditions: HL-60, 48 h; outline: as §1
smiles,measurement,setting,value
CC[C@]12C=CCN3CC[C@]4(C(=C(C(=O)OC)C1)Nc1cc(O)c(COC)cc14)[C@@H]32 [MELODININE O],IC50,SW480,14.9 µM
same,IC50,A549,18.2 µM
same,IC50,SMMC-7721,15.2 µM
same,IC50,MCF7,15.7 µM
same,IC50,HL-60,10 µM
CC[C@]12C=C[C@@H](CC(C)=O)N3CC[C@]4(C(=C(C(=O)OC)C1)Nc1ccccc14)[C@@H]32,IC50,SW480,0.5 µM
same,IC50,A549,0.6 µM
same,IC50,SMMC-7721,0.3 µM
same,IC50,MCF7,0.4 µM
same,IC50,HL-60,0.2 µM
CC[C@]12C=CCN3CC[C@]4(C(=C(C(=O)OC)C1)Nc1cc(OC)ccc14)[C@@H]32,IC50,SW480,2.4 µM
same,IC50,A549,1 µM
same,IC50,SMMC-7721,1.1 µM
same,IC50,MCF7,0.2 µM
same,IC50,HL-60,0.5 µM
CC[C@]12C=CCN3CC[C@]4(C(=C(C(=O)OC)C1)Nc1cc(O)ccc14)[C@@H]32,IC50,SW480,> 40 µM
same,IC50,A549,17.6 µM
same,IC50,SMMC-7721,15.5 µM
same,IC50,MCF7,> 40 µM
same,IC50,HL-60,6 µM
COC(=O)C1=C2Nc3ccccc3[C@@]23CCN2[C@H](CC(C)=O)C=C[C@@]([C@@H](C)O)(C1)[C@H]23 [MELODININE R],IC50,SW480,1.6 µM
same,IC50,A549,3.9 µM
same,IC50,SMMC-7721,3.3 µM
same,IC50,MCF7,1.8 µM
same,IC50,HL-60,0.7 µM
CC[C@@]12CC(C(=O)OC)=C3Nc4ccccc4[C@@]34CCN(C[C@@H]3O[C@@H]31)[C@@H]24 [LOCHNERICINE],IC50,SW480,> 40 µM
same,IC50,A549,> 40 µM
same,IC50,SMMC-7721,24.7 µM
same,IC50,MCF7,> 40 µM
same,IC50,HL-60,15.5 µM
CC[C@@]12CC(C(=O)OC)=C3Nc4ccccc4[C@@]34CCN([C@H](CC(C)=O)[C@@H]3O[C@@H]31)[C@@H]24 [MELODININE S],IC50,SW480,13.5 µM
same,IC50,A549,15.2 µM
same,IC50,SMMC-7721,11.2 µM
same,IC50,MCF7,7 µM
same,IC50,HL-60,4.8 µM
CC[C@]12C=CCN3CC[C@]4(C(=C(C(=O)OC)C1)Nc1ccc(O)cc14)[C@@H]32 [MELODININE P],IC50,SW480,> 40 µM
same,IC50,A549,> 40 µM
same,IC50,SMMC-7721,> 40 µM
same,IC50,MCF7,> 40 µM
same,IC50,HL-60,28.1 µM
CC[C@]12C=CCN3CC[C@]4(C(=C(C(=O)OC)C1)Nc1cc(O)c(C)cc14)[C@@H]32 [MELODININE N],IC50,SW480,15.1 µM
same,IC50,A549,18.5 µM
same,IC50,SMMC-7721,15.5 µM
same,IC50,MCF7,15 µM
same,IC50,HL-60,3.5 µM
COC(=O)C1=C2Nc3cc(OC)ccc3[C@@]23CCN2CC=C[C@@]([C@@H](C)O)(C1)[C@H]23,IC50,SW480,13.1 µM
same,IC50,A549,19.7 µM
same,IC50,SMMC-7721,16 µM
same,IC50,MCF7,21.3 µM
same,IC50,HL-60,6.3 µM
CC[C@]12C=CCN3CC[C@]4(C(=C(C(=O)OC)C1)Nc1ccccc14)[C@@H]32 [TABERSONINE],IC50,SW480,12.1 µM
same,IC50,A549,14.7 µM
same,IC50,SMMC-7721,5.6 µM
same,IC50,MCF7,9.9 µM
same,IC50,HL-60,4.5 µM
COC(=O)C1=C2Nc3ccccc3[C@@]23CCN2CC=C[C@@]([C@@H](C)OC(C)=O)(C1)[C@H]23,IC50,SW480,15 µM
same,IC50,A549,15.5 µM
same,IC50,SMMC-7721,6 µM
same,IC50,MCF7,14.2 µM
same,IC50,HL-60,5.8 µM
